In ChEMBL document CHEMBL1122715, “beta-Lapachone: synthesis of derivatives and activities in tumor models” (1984) one finds EC50 and MTD data, which are given here for eleven compounds.

Structures are written as SMILES. ≈ marks a conversion by molar mass, not a printed value. Some results are limits rather than exact numbers.

As a reminder, the MTD is the largest dose that counted as tolerated. Low readings indicate poorer tolerability, high ones better tolerability.

Test [1] relates to Rauscher murine leukemia virus. Description: In vitro inhibition of RNA dependent DNA polymerase of Rauscher leukemia virus (RLV). The conditions noted are these: read-out: ED50. Format: functional. An outline of the steps: (§1)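 Reverse transcriptase activity assayed with poly(rA)·oligo(dT) or poly(rC)·oligo(dG) template-primer (20 μg/mL) and [³H]dTTP or [³H]dGTP substrate (20 μM, […]); inhibition read as loss of labelled nucleotide incorporation.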

In test [2] the test system is Avian myeloblastosis virus. Nature of the test: In vitro inhibition of RNA dependent DNA polymerase of Avian myeloblastosis virus (AMV). The class given is functional. The note with it: read-out: ED50. An outline of the steps:
as §1

Another test relates to Mus musculus. Nature of the test: Maximum tolerated dose (MTD, po) in uninfected NMRI mice.

As for `CC1(c2ccccc2)CCC2=C(O1)c1ccccc1C(=O)C2=O` (stereo unspecified), the EC50 in test [1] and in test [2] was 2 µg/mL (≈ 6.57 µM) in each case. The same compound had an MTD in the test with Mus musculus greater than 2500 mg/kg.
Turning to `CCC1(CC)CCC2=C(O1)c1ccccc1C(=O)C2=O`, in test [2], the EC50 stood at 2 µg/mL (≈ 7.4 µM). In the test with Mus musculus, this compound displayed an MTD of 2500 mg/kg.
On to `O=C1C(=O)c2ccccc2C2=C1CCC1(CCCCCC1)O2`, for which the EC50 in test [2] was 15 µg/mL (≈ 50.6 µM).
As for `COc1cc2c(cc1OC)C1=C(CCC(C)(C)O1)C(=O)C2=O`, in test [2], the EC50 came to 5 µg/mL (≈ 16.5 µM). The compound further came in with an MTD in the test with Mus musculus greater than 1250 mg/kg.
For `CCC1(C)CCC2=C(O1)c1ccccc1C(=O)C2=O` (stereo unspecified) the same measures were less than 2 µg/mL and 125 mg/kg.
In the test with Mus musculus, `CC1(C)CCC2=C(O1)c1ccc(Cl)cc1C(=O)C2=O` returned an MTD greater than 2500 mg/kg.
Turning to `O=C1C(=O)c2ccccc2C2=C1CCC1(CCCCC1)O2`, the EC50 in test [2] was determined as 3 µg/mL (≈ 10.6 µM). This compound also gave a maximum tolerated dose (MTD) in the test on Mus musculus greater than 2500 mg/kg.
The corresponding values for `O=C1C(=O)c2ccccc2C2=C1CCC(c1ccccc1)O2` (stereo unspecified) are less than 2 µg/mL and greater than 2500 mg/kg.
For `O=C1C(=O)c2ccccc2C2=C1CCC1(CCCC1)O2` the same measures were 3 µg/mL (≈ 11.2 µM) and greater than 2500 mg/kg.
Take `Cc1ccc2c(c1)C(=O)C(=O)C1=C2OC(C)(C)CC1`: the MTD in the test with Mus musculus was greater than 2500 mg/kg.
For the compound `CC1(C)CCC2=C(O1)c1ccccc1C(=O)C2=O` [LAPACHONE], the EC50 in test [1] and in test [2] was less than 2 µg/mL each time. The same compound came in with an MTD in the test with Mus musculus of 1250 mg/kg.
